Hits are enriched below; roughly 3.7% of the tested compounds scored in any of these assays.
KCNQ1 pot: human KCNQ1 channel potentiation or activation; P51787; CHO-K1 KCNQ1, thallium flux FluxOR fluorescence; active compounds read high; B-score at 10 µM; 310,000 tested, 0.35% active; AID 2648;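 active = fluorescence ratio B-score, a plate-corrected score, at least three library SD, with initial intensity B-score within 5 SD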
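Assay system: CHO-K1 cells stably expressing KCNQ1. Medium: assay buffer for compound exposure, DMSO matched across wells. Timing: 37 °C overnight plating, 90-min dark dye load, 20-min compound pretreatment. Signal: kinetic FluxOR fluorescence, 10 s baseline plus 110 s post-stimulus.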
KCNK9 inh: inhibitors of human KCNK9 two-pore domain potassium channel | Q9NPC2 | HEK293 KCNK9, FluxOR thallium flux fluorescence; active compounds read low | B-score at 10 µM | 310,000 tested, 1.2% active;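 active = ratio B-score over 3 SD below the library mean, with starting fluorescence within 5 SD of its mean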;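 note: negative B-score means less thallium flux so channel inhibition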
Kir21 block: blocks the mouse Kir2.1 inward-rectifier potassium channel; 310,000 tested, 0.85% active; HEK293-Kir2.1, FluxOR thallium flux fluorescence; active compounds read low; AID 1672; P35561; B-score at 10 µM;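 active = fluorescence ratio B-score at or below minus 3 SD of library scores, with starting-brightness B-score within 2 SD, cut at about -4.2 in these data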;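 note: channel flux triggered by added potassium and thallium sulfate stimulus; B-score of peak minus minimum fluorescence over baseline after thallium stimulus; more negative B-score means stronger Kir2.1 block with less thallium influx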
hERG rescue: compounds protecting human hERG from proarrhythmic drug block | 310,000 tested, 0.51% active | Q12809 | CHO-hERG, FluxOR thallium flux, dofetilide IC70 present | activation (rescue from dofetilide block), less the hit threshold, % at 10 µM;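 active = activation above the mean of controls blocked by dofetilide plus 5 SD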;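 note: thallium influx through hERG after potassium depolarization seen as dye fluorescence rise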
KCNK3 block: human KCNK3 channel inhibition, primary screen. AID 602410. B-score at 10 µM. CHO-KCNK3 thallium flux, FluxOR fluorescence; active compounds read low. O14649. 340,000 tested, 0.84% active;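 active = B-score under library mean minus 4 SD, starting fluorescence ratio at most library mean plus 5 SD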;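 note: more negative B-score means stronger inhibition of thallium flux through KCNK3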
Target sequence (O14649 whole entry, looked up): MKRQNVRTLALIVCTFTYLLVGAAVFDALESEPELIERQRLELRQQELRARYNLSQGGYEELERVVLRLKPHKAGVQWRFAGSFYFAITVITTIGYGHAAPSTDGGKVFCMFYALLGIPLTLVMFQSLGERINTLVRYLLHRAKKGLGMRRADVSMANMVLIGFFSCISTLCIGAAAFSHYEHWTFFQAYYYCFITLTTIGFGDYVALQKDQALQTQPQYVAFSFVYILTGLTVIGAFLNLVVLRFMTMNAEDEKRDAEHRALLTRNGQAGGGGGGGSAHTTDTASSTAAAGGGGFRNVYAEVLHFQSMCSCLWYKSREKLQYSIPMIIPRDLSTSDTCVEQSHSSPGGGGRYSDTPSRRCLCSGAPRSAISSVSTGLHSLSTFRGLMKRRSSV
KCNQ1 inh: inhibitors of human KCNQ1 potassium channel. P51787. CHO-K1 KCNQ1, FluxOR thallium flux fluorescence; active compounds read high. B-score at 10 µM. 310,000 tested, 1.3% active. AID 2642;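 active = compounds whose thallium flux B-score, printed positive for inhibition, exceeds three library SD while starting fluorescence stays within three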;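 note: channel opened by potassium depolarization with thallium stimulus after 20 min compound exposure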
KCNQ1 block val: reconfirmed blocker of the human KCNQ1 potassium channel. KCNQ1 cell line, FluxOR thallium flux fluorescence. inhibition, % at 10 µM. shares compounds with KCNQ1 inh. 1,600 tested, 93% active;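 active = primary screen active, with duplicate mean exceeding buffer control mean plus 3 SD of buffer wells, cut at about 28% in these data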;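 note: 0% = buffer control ratio and 100% = XE991 inhibitor control ratio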
CHO Tl flux: counter-screen for KCNQ1 inhibitors: effect in parental CHO cells; parental CHO-K1, FluxOR thallium flux fluorescence ratio; active compounds read low; zero means no signal rise above baseline; shares compounds with KCNQ1 inh; fluorescence ratio (Tl flux) at 10 µM; 1,600 tested, 21% active;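 active = mean of duplicate thallium-flux fluorescence ratios in parental host cells more than 5 SD below the buffer control mean, cut at about 0.38 in these data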;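 note: ratio is peak minus minimum fluorescence divided by baseline fluorescence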
KCNQ1 APC inh: human KCNQ1 inhibition validated by electrophysiology; shares compounds with KCNQ1 inh; calls only at 10 µM; 490 tested, 20% active; KCNQ1-CHO cells, automated patch clamp current;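 active = KCNQ1 current drop exceeding 3 SD of negative control wells, seen in both duplicate runs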;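 note: steady state current during a 2 s step from -80 to +40 mV; negative values mean current inhibition and positive values mean potentiation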
KCNQ2 inh: selectivity of KCNQ1 inhibitors: inhibition of rat KCNQ2 channel; inhibition, % at 10 µM; 1,600 tested, 71% active; AID 651746; KCNQ2 cells, FluxOR thallium flux fluorescence; shares compounds with KCNQ1 inh;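 active = mean percent inhibition of the KCNQ2 thallium signal more than 5 SD above the buffer-only control wells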;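 note: KCNQ2 expressed in CHO cells; 0% = buffer control wells and 100% = XE-991 inhibitor control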
KCNQ1-KCNE1 inh: selectivity of KCNQ1 inhibitors: inhibition of human KCNQ1/KCNE1 channel | shares compounds with KCNQ1 inh | KCNQ1/KCNE1 cells, FluxOR thallium flux fluorescence | inhibition, % at 10 µM | 1,600 tested, 77% active | AID 652147;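 active = mean percent inhibition of duplicate wells above the buffer-only control mean plus 3 SD of those controls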;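 note: 0% = buffer only wells and 100% = XE-991 inhibitor control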
Numbers without * were called inactive; i = inactive; x = not tested or not shown; + = active, no number.

SMILES | KCNQ1 pot | KCNK9 inh | Kir21 block | hERG rescue | KCNK3 block | KCNQ1 inh | KCNQ1 block val | CHO Tl flux | KCNQ2 inh | KCNQ1-KCNE1 inh | others
N#Cc1c(Cl)nsc1NC(=O)c1ccccc1 | i | i | 0.47 | -29 | i | 6* | 0 | 0.53 | i | i
COC(=O)CCS(=O)(=O)c1nc(-c2ccccc2)cc(C(F)(F)F)n1 | i | i | -4.6* | -16 | i | 8* | 26* | 0.46 | 80%* | 62%*
CCN=C(NCC)SC1CC(=O)N(c2cccc(OC)c2)C1=O (centres undefined) | i | i | 1 | -23 | i | 11* | 64* | 0.44 | 71%* | 62%*
Cc1cccc(/C=N/n2c(C3CCCCC3)n[nH]c2=S)c1 | i | i | -1.3 | -4 | i | i | x | x | x | x
Cc1cc(Cl)c(OCCOCCN2CCN(C)CC2)c(Br)c1 | i | i | -0.05 | -8 | i | i | x | x | x | x
N#CCCN(C(=O)COC(=O)COc1ccccc1Cc1ccccc1)c1ccccc1 | x | x | x | x | i | x | x | x | x | x
O=C(Nc1ccccn1)c1cc(-c2cccc(Cl)c2)nc2ccccc12 | i | i | -0.1 | -19 | i | 7* | 92* | 0.41 | 115%* | 151%* | KCNQ1 APC inh=i
O=C(COC(=O)c1ccc([N+](=O)[O-])s1)c1ccc[nH]1 | x | x | x | x | i | x | x | x | x | x
CC(C)=CCN1CCNC(=O)C1CC(=O)NCc1nc(C)c(C)s1 (centres undefined) | i | i | 0.81 | -4 | i | i | x | x | x | x
N/C(=N\S(=O)(=O)c1cc(C(F)(F)F)cc(C(F)(F)F)c1)c1ccc(Cl)cc1 | i | i | 0.14 | -10 | i | 7* | 0 | 0.41 | i | i
O=C(CSc1ncn[nH]1)NCCOc1ccccc1 | i | i | 0 | 1 | i | i | x | x | x | x
N#Cc1c(C(F)(F)F)cc(-c2ccc(F)cc2)[nH]c1=O | i | i | 0.28 | -6 | i | 11* | 40* | 0.54 | i | i
CCOC(=O)C1=C(CC)OC(N)=C(C#N)C1c1cccs1 (centres undefined) | i | i | -1.7 | -2 | i | i | x | x | x | x
COc1ccc(/C=C2/SC(c3ccc(C)cc3)=NC2=O)cc1OC | i | i | -1.1 | -6 | i | i | x | x | x | x
Cc1ccccc1NC(=O)Nc1ccc(C(F)(F)F)cc1 | i | i | 0.56 | -5 | i | 6* | 134* | 0.55 | 101%* | i | KCNQ1 APC inh=i
COc1ccc(NC(=O)Nc2cccc(C(F)(F)F)c2)cn1 | i | i | 0.48 | -17 | i | i | x | x | x | x
Cc1cccc(C)c1OCc1cc(C(=O)N2CCC(C3CCCCC3)C2)no1 (centres undefined) | i | i | -0.44 | -7 | i | 7* | 69* | 0.44 | i | 110%*
CCC(C)NC(=O)CCc1c(C)nc2nc(-c3cc(OC)cc(OC)c3)nn2c1C (centres undefined) | i | i | -0.02 | -11 | i | 8* | + | 0.51 | i | i | KCNQ1 APC inh=i
CC(=O)c1ccc(NC(=S)Nc2ccc(Br)c(Cl)c2)cc1 | i | i | -0.45 | -29 | i | 6* | 61* | 0.45 | i | i
COc1ccc(N(CC(=O)Nc2ccccc2OC)S(=O)(=O)c2ccccc2)cc1Cl | i | i | 0.18 | -4 | i | 7* | 74* | 0.39 | 92%* | 102%*
O=C(c1ccc(NC(=S)Nc2ccc(Cl)c(Cl)c2)cc1)N1CCCC1 | i | i | -0.88 | -15 | i | 9* | 36* | 0.5 | i | i
Cc1c(Cl)c([N+](=O)[O-])nn1CCCC(=O)Nc1ccc(Cl)cc1Cl | i | i | -0.5 | -8 | i | i | x | x | x | x
Cc1ccccc1C(=O)Nc1ccnn1C1CCN(C(C)Cc2ccccc2F)CC1 (centres undefined) | i | i | -0.06 | -8 | i | i | x | x | x | x
Cc1ccc(S(=O)(=O)N(Cc2ccccc2)Cc2ccco2)cc1 | i | i | -5* | -15 | i | 7* | 96* | 0.46 | 93%* | 40%* | KCNQ1 APC inh=i
COC(=O)c1ccc(N2CCCCC2)c(NS(=O)(=O)c2ccc(C)cc2)c1 | i | i | -2.2 | -6 | i | i | x | x | x | x
SMILES | KCNQ1 pot | KCNK9 inh | Kir21 block | hERG rescue | KCNK3 block | KCNQ1 inh | KCNQ1 block val | CHO Tl flux | KCNQ2 inh | KCNQ1-KCNE1 inh | others
O=S(=O)(c1ccc(S(=O)(=O)N(Cc2ccc(F)cc2)C2CCCC2)cc1)N1CCCC1 | i | i | -2 | -9 | i | 6* | 57* | 0.5 | i | 94%*
Cc1cc(/C=N/NC(=O)C(=O)N2CCCC2)c(C)n1-c1cccc(Br)c1 | i | i | -1.4 | -2 | i | i | x | x | x | x
Cc1ccc(N2C(=O)c3ccccc3C2C(=O)c2ccc(C)c(C)c2O)cc1 (centres undefined) | i | i | 1.9 | -6 | i | 7* | 90* | 0.37* | 103%* | 74%*
CC(=O)N(c1cc(C)ccc1C)c1ccccc1[N+](=O)[O-] | x | x | x | x | i | x | x | x | x | x
Cc1c(Cl)cccc1NC(=S)NCCc1ccc(Cl)cc1 | i | i | -1.9 | -8 | i | 15* | 73* | 0.56 | 79%* | 51%*
S=C(NCCc1ccc(Cl)cc1)NCc1ccccc1 | i | i | -7.3* | -13 | i | 10* | 63* | 0.49 | 74%* | 72%*
Cc1cc(=O)oc2cc(NC(=O)CC3(CC(=O)O)CCCC3)ccc12 | i | i | 2 | -6 | i | i | x | x | x | x
COc1ccccc1NC(=O)C(C)Sc1nc(-c2ccccc2)cn1N (centres undefined) | x | x | x | x | i | x | x | x | x | x
CCCCN1C(=O)c2ccc(C(=O)OCC(=O)N3CCN(c4ccccc4)CC3)cc2C1=O | x | x | x | x | i | x | x | x | x | x
C=CCNc1nc2ccccc2nc1NS(=O)(=O)c1ccc(Br)cc1 | i | i | 0.73 | -3 | i | 7* | 70* | 0.51 | 59%* | i
c1ccc(COc2ccccc2CNC2CCCC2)cc1 | i | i | -2.9 | -14 | i | i | x | x | x | x

Screening data (PubChem)
